An excerpt weighted towards active compounds, which were near 3.8% of everything screened.
Kir21 inh: Kir2.1 (mouse) channel inhibition; B-score at 10 µM; hit rate 0.85% among 310,000; HEK293-Kir2.1, FluxOR thallium flux fluorescence; stronger effect = lower value; P35561;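 active means fluorescence ratio B-score at or below minus 3 SD of library scores, with starting-brightness B-score within 2 SD, cut at about -4.2 in these data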;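 further: channel flux triggered by added potassium and thallium sulfate stimulus; B-score of peak minus minimum fluorescence over baseline after thallium stimulus; more negative B-score means stronger Kir2.1 block with less thallium influx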
KCNK3 inh: human KCNK3 channel inhibition, primary screen | CHO-KCNK3 thallium flux, FluxOR fluorescence; stronger effect = lower value | B-score at 10 µM | O14649 | AID 602410 | hit rate 0.84% among 340,000;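 active means B-score under library mean minus 4 SD, starting fluorescence ratio at most library mean plus 5 SD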;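 further: more negative B-score means stronger inhibition of thallium flux through KCNK3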
KCNK9 block: human KCNK9 channel inhibition. Q9NPC2. HEK293 KCNK9, FluxOR thallium flux fluorescence; stronger effect = lower value. B-score at 10 µM. hit rate 1.2% among 310,000;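 active means ratio B-score over 3 SD below the library mean, with starting fluorescence within 5 SD of its mean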;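 further: negative B-score means less thallium flux so channel inhibition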
KCNQ1 pot: potentiates or activates the human KCNQ1 potassium channel. P51787. CHO-K1 KCNQ1, thallium flux FluxOR fluorescence; stronger effect = higher value. B-score at 10 µM. hit rate 0.35% among 310,000;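 active means fluorescence ratio B-score, a plate-corrected score, at least three library SD, with initial intensity B-score within 5 SD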
Target sequence (P51787 whole entry, looked up): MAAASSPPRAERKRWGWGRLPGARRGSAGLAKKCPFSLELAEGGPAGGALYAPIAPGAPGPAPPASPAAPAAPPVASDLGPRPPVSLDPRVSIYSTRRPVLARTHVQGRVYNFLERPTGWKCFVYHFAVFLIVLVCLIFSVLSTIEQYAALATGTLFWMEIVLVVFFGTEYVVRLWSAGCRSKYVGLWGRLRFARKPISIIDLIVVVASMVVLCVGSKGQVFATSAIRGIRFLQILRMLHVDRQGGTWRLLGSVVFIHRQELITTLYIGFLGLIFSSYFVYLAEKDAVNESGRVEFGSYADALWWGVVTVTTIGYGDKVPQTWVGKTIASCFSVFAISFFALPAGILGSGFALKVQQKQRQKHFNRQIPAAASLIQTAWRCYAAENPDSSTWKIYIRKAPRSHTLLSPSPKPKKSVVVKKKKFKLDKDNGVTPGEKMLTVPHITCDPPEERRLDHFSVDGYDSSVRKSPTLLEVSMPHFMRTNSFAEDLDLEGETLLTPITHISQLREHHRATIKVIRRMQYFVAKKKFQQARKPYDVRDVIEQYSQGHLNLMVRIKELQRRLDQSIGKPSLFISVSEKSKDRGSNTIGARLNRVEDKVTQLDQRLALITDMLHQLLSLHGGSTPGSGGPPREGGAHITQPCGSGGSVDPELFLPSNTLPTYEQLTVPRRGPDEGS
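Assay system: CHO-K1 cells stably expressing KCNQ1. Medium: assay buffer for compound exposure, DMSO matched across wells. Timing: 37 °C overnight plating, 90-min dark dye load, 20-min compound pretreatment. Signal: kinetic FluxOR fluorescence, 10 s baseline plus 110 s post-stimulus.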
KCNQ1 block: inhibitors of human KCNQ1 potassium channel; AID 2642; CHO-K1 KCNQ1, FluxOR thallium flux fluorescence; stronger effect = higher value; B-score at 10 µM; P51787; hit rate 1.3% among 310,000;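 active means compounds whose thallium flux B-score, printed positive for inhibition, exceeds three library SD while starting fluorescence stays within three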;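 further: channel opened by potassium depolarization with thallium stimulus after 20 min compound exposure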
hERG protect: hERG (human) protection from proarrhythmic block; hit rate 0.51% among 310,000; activation (rescue from dofetilide block), less the hit threshold, % at 10 µM; CHO-hERG, FluxOR thallium flux, dofetilide IC70 present;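 active means activation above the mean of controls blocked by dofetilide plus 5 SD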;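 further: thallium influx through hERG after potassium depolarization seen as dye fluorescence rise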
KCNQ1 block val: confirmation of human KCNQ1 potassium channel inhibitors; hit rate 93% among 1,600; shares compounds with KCNQ1 block; KCNQ1 cell line, FluxOR thallium flux fluorescence; AID 588353; inhibition, % at 10 µM;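 active means primary screen active, with duplicate mean exceeding buffer control mean plus 3 SD of buffer wells, cut at about 28% in these data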;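 further: 0% = buffer control ratio and 100% = XE991 inhibitor control ratio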
CHO Tl flux: activity in parental CHO cells lacking KCNQ1. hit rate 21% among 1,600. shares compounds with KCNQ1 block. fluorescence ratio (Tl flux) at 10 µM. parental CHO-K1, FluxOR thallium flux fluorescence ratio; stronger effect = lower value; zero means no signal rise above baseline;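 active means mean of duplicate thallium-flux fluorescence ratios in parental host cells more than 5 SD below the buffer control mean, cut at about 0.38 in these data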;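 further: ratio is peak minus minimum fluorescence divided by baseline fluorescence; actives read low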
KCNQ1 ephys val: blocks human KCNQ1 current in automated patch clamp; hit rate 20% among 490; AID 624120; KCNQ1-CHO cells; shares compounds with KCNQ1 block; calls only at 10 µM;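 active means KCNQ1 current drop exceeding 3 SD of negative control wells, seen in both duplicate runs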;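 further: steady state current during a 2 s step from -80 to +40 mV; negative values mean current inhibition and positive values mean potentiation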
KCNQ2 spec: rat KCNQ2 inhibition in KCNQ1 inhibitor specificity screen. inhibition, % at 10 µM. AID 651746. KCNQ2 cells, FluxOR thallium flux fluorescence. shares compounds with KCNQ1 block. hit rate 71% among 1,600;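 active means mean percent inhibition of the KCNQ2 thallium signal more than 5 SD above the buffer-only control wells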;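 further: KCNQ2 expressed in CHO cells; 0% = buffer control wells and 100% = XE-991 inhibitor control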
KCNQ1 KCNE1 spec: KCNQ1 inhibitor that also blocks human KCNQ1/KCNE1 channel. shares compounds with KCNQ1 block. KCNQ1/KCNE1 cells, FluxOR thallium flux fluorescence. inhibition, % at 10 µM. hit rate 77% among 1,600. AID 652147;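 active means mean percent inhibition of duplicate wells above the buffer-only control mean plus 3 SD of those controls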;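 further: 0% = buffer only wells and 100% = XE-991 inhibitor control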
KCNK9 inh conf: confirmation of human KCNK9 potassium channel inhibitors. AID 492992. shares compounds with KCNK9 block. inhibition, % at 10 µM. HEK293 KCNK9 cells, FluxOR thallium flux fluorescence. hit rate 43% among 4,900;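 active means thallium signal inhibited by more than 5 SD of the compound-free buffer control wells, on both duplicate plates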;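 further: 0% = assay buffer control wells without compound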
Kir21 sel: tests whether KCNK9 modulators also affect mouse Kir2.1 | shares compounds with KCNK9 block | hit rate 4% among 4,900 | Kir2.1 cells, FluxOR thallium flux fluorescence | AID 492993 | inhibition, % at 10 µM;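 active means thallium signal drop more than 5 SD beyond the mean of the no-compound control wells, seen in both duplicate plates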;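 further: signal is fluorescence rise after thallium addition divided by baseline fluorescence; plate controls were assay buffer only for no effect and full block by chlorpromazine control for full effect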
HEK293 Tl ctr: non-induced cell nonspecific activity of KCNK9 modulators; AID 492997; hit rate 40% among 4,900; shares compounds with KCNK9 block; inhibition, % at 10 µM; non-induced KCNK9-HEK293, FluxOR thallium flux;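 active means thallium signal drop beyond 5 SD of the untreated control mean, on both duplicate plates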;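 further: plate controls were buffer only IC0 wells for no effect and SID17386958 at its maximal inhibitory level for full effect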
KCNK3 confirm: confirmation of human KCNK3 two-pore domain potassium channel inhibitors | CHO-KCNK3 thallium flux, FluxOR fluorescence; 0% buffer, 100% carvedilol maximal block | shares compounds with KCNK3 inh | ratio percent of control, % at 10 µM | hit rate 99% among 2,400;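 active means ratio percent of control, averaged over triplicates, above buffer control mean plus 5 SD, cut at about 64% in these data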;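 further: ratio is the fluorescence rise from min to max over baseline after thallium stimulus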
KCNK3 noninduced: activity in cells without induced KCNK3 expression | shares compounds with KCNK3 inh | non-induced KCNK3 parental cells, FluxOR thallium flux; stronger effect = lower value | thallium flux ratio (lower = more inhibition) at 10 µM | hit rate 40% among 2,400 | AID 651747;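 active means thallium flux ratio, averaged over three wells, more than 5 SD below the buffer control mean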;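 further: host cells are CHO cells without KCNK3 induction; ratio is peak minus trough fluorescence over baseline then normalized to buffer controls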
Numbers without * were called inactive; i = inactive; . = no result given; + = active, no number.

SMILES	Kir21 inh	KCNK3 inh	KCNK9 block	KCNQ1 pot	KCNQ1 block	hERG protect	KCNQ1 block val	CHO Tl flux	KCNQ2 spec	KCNQ1 KCNE1 spec	KCNK3 confirm	KCNK3 noninduced	others
COc1ccc(NC(=O)c2ccccc2OCc2ccc(F)cc2)c(OC)c1	0.58	-11*	-12*	i	8*	-11	76*	0.45	85%*	108%*	108*	i	KCNK9 inh conf=72%*;Kir21 sel=i;HEK293 Tl ctr=32%*
CCOc1ccc(CCNC(=O)c2ccc3c(=O)[nH]c4c(C(=O)NC(C)C)sc(=S)n4c3c2)cc1	0.86	-9*	i	i	15*	-27	156*	0.33*	97%*	+	108*	i
Cc1ccc(NC(=S)Nc2cccnc2)c(S(=O)(=O)N2CCCCC2)c1	-0.57	-12*	i	i	13*	-23	97*	0.51	i	68%*	110*	i	KCNQ1 ephys val=i
Cc1cc2nc(-c3ccc(SCc4ccc(C(=O)O)cc4)nc3)[nH]c2cc1C	-1.5	i	i	i	i	-9	.	.	.	.	.	.
CN1CCN(NC(=O)c2cc(-c3ccccn3)nc3ccccc23)CC1	0.65	i	i	i	i	-4	.	.	.	.	.	.
O=C(N[C@@H](Cc1c[nH]c2ccccc12)C(=O)NC1CC1)c1ccccc1Cl	0.81	i	i	i	i	-8	.	.	.	.	.	.
CN(C)S(=O)(=O)c1ccc(N2CCCC2)c(C(=O)Nc2ccccc2N2CCOCC2)c1	.	i	.	.	.	.	.	.	.	.	.	.
CCOC(=O)c1cnc2ccc(OCC)cc2c1N(C)Cc1ccccc1	-1.7	i	i	i	6*	-12	148*	0.34*	154%*	198%*	.	.	KCNK9 inh conf=i;Kir21 sel=i;HEK293 Tl ctr=23%*
CCOC(=O)c1c(NC(=O)C(C)OC(=O)c2ccc(NC(=O)CC#N)cc2)sc2c1CCCC2 (stereo unspecified)	0.68	-9.1*	i	i	8*	-12	104*	0.44	91%*	187%*	87*	0.14*	KCNQ1 ephys val=i
O=C(CSc1nc(-c2ccco2)cc(C(F)(F)F)n1)N1CCN(Cc2ccccc2)CC1	-2.1	i	i	i	i	-7	.	.	.	.	.	.
Cc1cc(Cl)ccc1C(=O)C1CCCN(C(=O)c2ccc3ncccc3c2)C1 (stereo unspecified)	0.24	i	i	i	i	-14	.	.	.	.	.	.	KCNK9 inh conf=i;Kir21 sel=i;HEK293 Tl ctr=i
C/C(=N\NC(=O)NC1CCCCC1)c1ccc(Cl)s1	-1.3	i	i	i	i	-6	.	.	.	.	.	.
COc1ccc(C2C(C(=O)N3CCCC3)CC(=O)N2c2ccc(OC)cc2)cc1 (stereo unspecified)	-0.54	i	i	i	i	-9	.	.	.	.	.	.
CCOC(=O)/C(=N/Nc1ccccc1OC)N1CCCc2ccccc21	1.4	i	i	i	i	2	.	.	.	.	.	.	KCNK9 inh conf=i;Kir21 sel=i;HEK293 Tl ctr=i
c1csc(CNc2nc(-c3cccs3)nc3ccccc23)c1	-2.1	-11*	i	i	6*	-14	112*	0.38	123%*	168%*	108*	i	KCNQ1 ephys val=i
Cc1cc(C)cc(OCC(O)CN2CCC(CN3C(=O)c4cccc5cccc(c45)C3=O)CC2)c1 (stereo unspecified)	-0.96	-9.5*	i	i	9*	-36	128*	0.38	99%*	138%*	111*	i	KCNQ1 ephys val=i;KCNK9 inh conf=i;Kir21 sel=i;HEK293 Tl ctr=i
CCN1C(=O)[C@@H]2[C@@H](c3ccc(-c4ccc5c(c4)OCO5)c(OC)c3)N3CCCC[C@@]3(C(=O)OC)[C@@H]2C1=O	0.08	i	i	i	i	-7	.	.	.	.	.	.
CC(C)CNC(=S)N1CCN(c2nc(-c3ccc(Cl)cc3)cs2)CC1	-0.06	-9.8*	i	i	11*	-7	159*	0.41	128%*	142%*	140*	0.12*	KCNQ1 ephys val=i
S=C(NCc1ccccc1)NC1CCCc2ccccc21 (stereo unspecified)	-6.2*	-13*	i	i	8*	-12	0	0.48	66%*	i	112*	i
Cc1c(C)n(C(=O)CN2CCN(c3ccccn3)CC2)c2ccccc12	0.14	i	i	i	i	-16	.	.	.	.	.	.	KCNK9 inh conf=i;Kir21 sel=i;HEK293 Tl ctr=i
Cc1ccc(C)c(OCC(O)CN2CCN(CCN3C(=O)c4cccc5cccc(c45)C3=O)CC2)c1 (stereo unspecified)	-0.29	i	i	i	i	-27	.	.	.	.	.	.	KCNK9 inh conf=i;Kir21 sel=i;HEK293 Tl ctr=i
CCCn1c(=O)c(C(=O)NCCc2ccc(OC)c(OC)c2)c(O)c2ccccc21	-0.6	-11*	i	i	9*	-3	80*	0.41	101%*	63%*	107*	0.16*
CCc1cc(=S)n2c([nH]c3ccccc32)c1C#N	0.05	-9.3*	i	i	11*	-11	102*	0.44	112%*	82%*	137*	0.057*	KCNQ1 ephys val=i
Fc1cccc(Cl)c1CSc1nnc(CN2CCOCC2)n1-c1ccccc1	0.91	i	i	i	i	-2	.	.	.	.	.	.
CCc1ccc(-c2csc(NC(=O)C3=NN(c4ccccc4)C(=O)CC3)n2)cc1	-1.2	i	i	i	i	-16	.	.	.	.	.	.	KCNK9 inh conf=i;Kir21 sel=i;HEK293 Tl ctr=i
O=C(O)CCC(=O)c1ccc2c(c1)OCCO2	-0.35	i	i	i	i	-2	.	.	.	.	.	.
